Assay results as given in PMC6105922 (Rheumatology (Oxford, England), 2018).

Columns and labels:
serum urate (sUA) = assay: Serum urate; format: in vivo, human; details: for Proportion of subjects with sUA ⩽6.0 mg/dl at 4 h after treatment: pooled cohorts
urinary uric acid = assay: Urinary uric acid excretion; format: in vivo, human; details: for FEUA (fractional excretion of uric acid) relative to baseline: data not shown; for Mean maximum ReUR (urinary uric acid excretion rate) relative to baseline: in vivo
Outline: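 Oral dosing was once daily after breakfast over 7-day periods in hyperuricaemic Japanese men. Total-catch urine was collected on days −1, 7, 14, 21 and 28, with 240 ml water drunk on rising, within 2 h before dosing. The urinary uric acid excretion rate (mg/h) and fractional excretion (%) were calculated per 24-h collection and compared with baseline.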

[1] = Safety: adverse events, serum creatinine, laboratory evaluations; format: in vivo, human
Outline: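 Males aged 21–65 were dosed orally once daily after breakfast for 7-day periods and followed to day 42. Monitoring covered adverse events (MedDRA v18.0), clinical laboratory tests including serum creatinine, vital signs, ECGs and physical examinations. An independent committee was to adjudicate serious renal events. Clinically relevant laboratory abnormalities were graded by Rheumatology Common Toxicity Criteria v2.0. Results are descriptive, in everyone given at least one dose.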

[2] = Plasma and urine pharmacokinetics of verinurad; format: in vivo; details: human, oral
Outline: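 Japanese men with gout or asymptomatic hyperuricaemia (sUA ≥8 mg/dl) took oral drug once daily after breakfast, alone or with febuxostat 10, 20 or 40 mg, over 7-day periods. Serial plasma and total-catch urine were taken on days −1, 7, 14, 21 and 28. Plasma was protein-precipitated and urine water-diluted, both assayed by HPLC-MS/MS.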

Row | half-life ([2]; plasma, mean t½, varying verinurad doses alone or in combination with febuxostat) | CL renal ([2]; urine and plasma) | Compound | Subjects achieving sUA ⩽6.0 mg/dl 4 h after treatment (serum urate (sUA); benzbromarone 50 mg alone) | sUA-lowering effect (serum urate (sUA); benzbromarone 50 mg, Cohort 6) | FEUA (fractional excretion of uric acid) relative to baseline (urinary uric acid) | Mean maximum ReUR (urinary uric acid excretion rate) relative to baseline (urinary uric acid) | Proportion of subjects with sUA ⩽6.0 mg/dl at 4 h after treatment (serum urate (sUA); febuxostat 10 mg alone) | Proportion of subjects with sUA ⩽6.0 mg/dl at 4 h after treatment (serum urate (sUA); febuxostat 40 mg alone) | Subjects achieving sUA ⩽6.0 mg/dl 4 h after treatment (serum urate (sUA); verinurad 10 or 15 mg alone) | Subjects with sCr elevation ⩾1.5 × baseline ([1]; verinurad 2.5 mg or verinurad 15 mg alone (cohort 5)) | Tolerability ([1]; verinurad 2.5 mg to 15 mg, no withdrawals due to adverse events)
1 | – | – | CCc1oc2ccccc2c1C(=O)c1cc(Br)c(O)c(Br)c1 [benzbromarone] | All subjects | generally similar in sUA-lowering effect to verinurad 5 mg combined with febuxostat 20 mg | – | – | – | – | – | – | –
2 | – | – | Cc1nc(-c2ccc(OCC(C)C)c(C#N)c2)sc1C(=O)O [febuxostat, reference compound] | – | – | reduced | reduced | 20.8% | 83.3% | – | – | –
3 | 13 to 24 h | 12.4 to 15.1 mL/min | CC(C)(Sc1ccncc1-c1ccc(C#N)c2ccccc12)C(=O)O [verinurad] | – | – | increased in a dose-dependent manner | increased | – | – | All subjects | Two subjects | well tolerated
